ChEMBL document CHEMBL5154669, “G-Quadruplex DNA as a Target in Pathogenic Bacteria: Efficacy of an Extended Naphthalene Diimide Ligand and Its Mode of Action” (J Med Chem, 2022)

What was measured:
Enterobacter cloacae [1] = experiment: Antibacterial activity against Enterobacter cloacae LMG 02783 assessed as inhibition of bacterial growth incubated for 20 hrs by CLSI based broth microdilution method; format: functional
Summary of the method: (§1)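 Broth microdilution in cation-adjusted Mueller-Hinton broth following CLSI guidelines. DMSO stocks were at 10 mM; compounds were twofold serially diluted over 128 to 2 μM. The inoculum was at 5 × 10⁵, prepared from colonies grown 20 h at 37 °C and adjusted to 0.5 McFarland. Plates ran 20 h at 37 °C with OD600 read-out. MIC was the lowest concentration inhibiting visible growth, in triplicate.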

Escherichia coli [2] = experiment: Antibacterial activity against Escherichia coli LMG 8223 assessed as inhibition of bacterial growth incubated for 20 hrs by CLSI based broth microdilution method; format: functional; summary of the method: as §1
Pseudomonas aeruginosa [3] = experiment: Antibacterial activity against Pseudomonas aeruginosa LMG 6395 assessed as inhibition of bacterial growth incubated for 20 hrs by CLSI based broth microdilution method; format: functional; summary of the method: as §1
Salmonella enterica [4] = experiment: Antibacterial activity against Salmonella enterica LMG 07233 assessed as inhibition of bacterial growth incubated for 20 hrs by CLSI based broth microdilution method; format: functional; summary of the method: as §1
Bacillus cereus [5] = experiment: Antibacterial activity against Bacillus cereus ATCC 10987 assessed as inhibition of bacterial growth incubated for 20 hrs by CLSI based broth microdilution method; format: functional; summary of the method: as §1
Bacillus cereus [6] = experiment: Antibacterial activity against Bacillus cereus ATCC 14579 assessed as inhibition of bacterial growth incubated for 20 hrs by CLSI based broth microdilution method; format: functional; summary of the method: as §1
Enterococcus faecalis = experiment: Antibacterial activity against Enterococcus faecalis LMG 08222 assessed as inhibition of bacterial growth incubated for 20 hrs by CLSI based broth microdilution method; format: functional; summary of the method: as §1
Enterococcus faecium [7] = experiment: Antibacterial activity against Enterococcus faecium LMG 16003 assessed as inhibition of bacterial growth incubated for 20 hrs by CLSI based broth microdilution method; format: functional; summary of the method: as §1
Staphylococcus aureus [8] = experiment: Antibacterial activity against Staphylococcus aureus LMG 10147 assessed as inhibition of bacterial growth incubated for 20 hrs by CLSI based broth microdilution method; format: functional; summary of the method: as §1
Acinetobacter baumannii = experiment: Bacteriostatic activity against Acinetobacter baumannii LMG 01041 assessed as inhibition of bacterial growth; format: functional
Summary of the method: (§2)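 A standard MIC plate (128–2 μM, cMHB, 20 h, 37 °C) was read at OD600. Each well then seeded at 10% a fresh compound-free cMHB plate, grown another 20 h at 37 °C and read at OD600. No growth at the same concentration in both plates counted as bactericidal. Growth above the MIC counted as bacteriostatic. Done in triplicate.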

Enterobacter cloacae [9] = experiment: Bactericidal activity against Enterobacter cloacae LMG 02783 assessed as inhibition of bacterial growth; format: functional; summary of the method: as §2
Escherichia coli [10] = experiment: Bactericidal against Escherichia coli LMG 8223 assessed as inhibition of bacterial growth; format: functional; summary of the method: as §2
Klebsiella pneumoniae [11] = experiment: Bactericidal activity against Klebsiella pneumoniae LMG 20218 assessed as inhibition of bacterial growth; format: functional; summary of the method: as §2
Bacillus cereus [12] = experiment: Bacteriostatic activity against Bacillus cereus ATCC 10987 assessed as inhibition of bacterial growth; format: functional; summary of the method: as §2
Enterococcus faecium [13] = experiment: Bacteriostatic activity against Enterococcus faecium LMG 16003 assessed as inhibition of bacterial growth; format: functional; summary of the method: as §2
Staphylococcus aureus [14] = experiment: Bacteriostatic activity against Staphylococcus aureus LMG 8224 assessed as inhibition of bacterial growth; format: functional; summary of the method: as §2
DNA [15] = experiment: Stabilization of Staphylococcus aureus in G Quadruplex DNA GGGGCTAATTGGGGCTGGTGG assessed as change in melting temperature at 10 uM incubated for 16 hrs by […]; format: nucleic-acid assay
Summary of the method: (§3)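 Readout was CD melting, not FRET: 2.5 μM oligonucleotide in 10 mM lithium cacodylate pH 7.4 with KCl set per sequence (initial Tm 60-70 °C). Annealed 95 °C 5 min, cooled to room temperature over 4 h, then ligand 10 μM (4 equiv) equilibrated 16 h at 20 °C. Ellipticity at 260 nm tracked every 0.1 °C, 20-95 °C at 5 °C/min; Tm by van't Hoff two-state fit.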

DNA [16] = experiment: Stabilization of Staphylococcus aureus in G-quadruplex DNA GGGTTTGGGGCGGCGGTTGG assessed as change in melting temperature at 10 uM incubated for 16 hrs by FRET method; format: nucleic-acid assay; conditions: in the assay text read “by CD melting method” for “by FRET method”
DNA [17] = experiment: Stabilization of Escherichia coli in G-quadruplex DNA GGG GGA GGA GGA CGG GGG assessed as change in melting temperature at 10 uM incubated for 16 hrs by FRET method; format: nucleic-acid assay; conditions: in the assay text read “by CD melting method” for “by FRET method”; summary of the method: as §3
DNA [18] = experiment: Stabilization of Escherichia coli in G-quadruplex DNA GGT GGG GAG GGG TAA GGG G assessed as melting temperature at 10 uM incubated for 16 hrs by […]; format: nucleic-acid assay; summary of the method: as §3
DNA [19] = experiment: Stabilization of Escherichia coli in G-quadruplex DNA GGG GGA GGA GGA CGG GGG assessed as melting temperature at 10 uM incubated for 16 hrs by […]; format: nucleic-acid assay; summary of the method: as §3
[20] = Toxicity against Galleria mellonella assessed as survival at 5 to 128 mg/kg measured after 5 days; format: organism-based; conditions: in vivo, dose 5-128 mg/kg, time 5 day, read-out: Activity
Summary of the method: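 For uninfected larvae, 20 per treatment, 10 µL was injected into the hemocoel through the last left proleg to give 8, 16, 32, 64 or 128 mg/kg. NaCl 0.9% served as the negative control. Larvae were held at 37 °C for 5 d, with mortality recorded daily.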

Staphylococcus aureus [21] = experiment: Antibacterial activity against Staphylococcus aureus LMG 8224; format: functional, organism-based; conditions: DDE = dose-dependent effect
Summary of the method: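 Cultures were inoculated at 2% and grown at 37 °C, with OD600 read every 5 min for 8 h. NDI-10 was added at exponential-phase onset (~3 h). Concentrations were 32, 16, 8 and 4 μM for E. coli, and 16, 8, 4 and […] μM for the Gram-positive strains.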

Bacillus cereus [22] = experiment: Antimicrobial activity against Bacillus cereus ATCC 10987 assessed as inhibition of bacterial growth in presence of D11 incubated for 20 hrs; conditions: ATCC 10987, 20 h
Salmonella enterica [23] = experiment: Antimicrobial activity against Salmonella enterica LMG 07233 assessed as inhibition of bacterial growth in presence of D11 incubated for 20 hrs; conditions: LMG 07233, 20 h
Enterobacter cloacae [24] = experiment: Antimicrobial activity against Enterobacter cloacae LMG 02783 assessed as inhibition of bacterial growth in presence of D11 incubated for 20 hrs; conditions: LMG 02783, 20 h
Klebsiella pneumoniae [25] = experiment: Antimicrobial activity against Klebsiella pneumoniae LMG 20218 assessed as inhibition of bacterial growth in presence of D11 incubated for 20 hrs; conditions: LMG 20218, 20 h
Pseudomonas aeruginosa [26] = experiment: Antimicrobial activity against Pseudomonas aeruginosa LMG 6395 assessed as inhibition of bacterial growth in presence of D11 incubated for 20 hrs; conditions: LMG 6395, 20 h
Enterococcus faecium [27] = experiment: Antibacterial activity against Enterococcus faecium LMG 11423 assessed as inhibition of bacterial growth incubated for 20 hrs by CLSI based broth microdilution method; conditions: LMG 11423, 20 h

For CN(C)CCCn1c(=O)c2ccc3c(=O)n(CCCN(C)C)c(=O)c4c5[nH]c6ccccc6[nH]c5c(c1=O)c2c34.O=C(O)C(F)(F)F.O=C(O)C(F)(F)F, which MIC (Enterobacter cloacae [1]) is on record?
Its MIC is 8 µM.

And the MIC (Escherichia coli [2])?
The MIC was 16 µM.

What about the MIC (Pseudomonas aeruginosa [3]) of the same compound?
The MIC was 128 µM.

What about the MIC (Salmonella enterica [4]) of the same compound?
The MIC was 64 µM.

And the MIC (Bacillus cereus [5])?
Its MIC is 8 µM.

And the MIC (Bacillus cereus [6])?
Its MIC is 8 µM.

What about the MIC (Enterococcus faecalis) of the same compound?
The MIC was 8 µM.

What about the MIC (Enterococcus faecium [7]) of the same compound?
The MIC was 4 µM.

And the MIC (Staphylococcus aureus [8])?
Its MIC is 16 µM.

What about the MIC (Acinetobacter baumannii) of the same compound?
The MIC was 128 µM.

What about the MIC (Enterobacter cloacae [9]) of the same compound?
The MIC was 8 µM.

What about the MIC (Escherichia coli [10]) of the same compound?
The MIC was 16 µM.

And the MIC (Klebsiella pneumoniae [11])?
Its MIC is over 128 µM.

What about the MIC (Bacillus cereus [12]) of the same compound?
The MIC was 64 µM.

What about the MIC (Enterococcus faecium [13]) of the same compound?
Its MIC is 32 µM.

What about the MIC (Staphylococcus aureus [14]) of the same compound?
The MIC was 128 µM.

And the ΔTm (DNA [15])?
The ΔTm was 27.3 °C.

And the ΔTm (DNA [16])?
The ΔTm was over 35.6 °C.

What about the ΔTm (DNA [17]) of the same compound?
The ΔTm was over 24.8 °C.

What about the Tm (DNA [18]) of the same compound?
The Tm was 91 °C.

And the Tm (DNA [19])?
Its Tm is over 95 °C.

What about the survival at 120 h [20] of the same compound?
Its survival at 120 h is 65%.

And the Activity (Staphylococcus aureus [21])?
Its Activity is “Dde”.

And the MIC (Bacillus cereus [22])?
Its MIC is 8 µM.

What about the MIC (Salmonella enterica [23]) of the same compound?
The MIC was under 0.5 µM.

And the MIC (Enterobacter cloacae [24])?
The MIC was 8 µM.

And the MIC (Klebsiella pneumoniae [25])?
Its MIC is 16 µM.

What about the MIC (Pseudomonas aeruginosa [26]) of the same compound?
Its MIC is 4 µM.

And the MIC (Enterococcus faecium [27])?
The MIC was 4 µM.
